Experimental data published in ChEMBL document CHEMBL1142488, “Synthesis of N-substituted 5-[2-(N-alkylamino)ethyl]dibenzo[c,h][1,6]naphthyridines as novel topoisomerase I-targeting antitumor agents” (Bioorg Med Chem, 2008).
Each block holds one compound with its values, some of them ahead of it.

Assays:
[1] = test system: MDA-MB-435 (Homo sapiens); test: Antitumor activity against human MDA-MB-435 cells xenografted in NCR/NU NU mouse assessed as tumor volume measured on day 49 initially dosed at 1.5 mg/kg, ip qd x 3/5 days schedule; details: route intraperitoneal
[2] = test system: MDA-MB-435 (Homo sapiens); test: Antitumor activity against human MDA-MB-435 cells xenografted in NCR/NU NU mouse assessed as tumor volume measured on day 35 initially dosed at 1.5 mg/kg, ip qd x 3/5 days schedule; details: route intraperitoneal
[3] = Cytotoxicity against human KB3-1 cells after MTT assay; format: functional, cell-based; details: KB 3-1
In short: (§1)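 IC50 after continuous 4-day exposure to varying drug concentrations, with MTT read at the end of day 4. A drug-free control was included. At least two runs, each in six replicate wells.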

[4] = Cytotoxicity against human RPMI8402 cells after MTT assay; format: functional, cell-based; details: RPMI 8402
In short: (§2)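 Suspension cultures at 37 °C, 5% CO2, in RPMI with 10% heat-inactivated FBS, 2 mM L-glutamine, penicillin and streptomycin. Continuous 4-day exposure to a range of drug concentrations, then MTT read-out to give IC50. Drug-free control included. At least two runs, six replicate wells each.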

[5] = Cytotoxicity against multidrug resistant human KBH5.0 cells overexpressing BCRP after MTT assay; format: functional, cell-based; details: KBH5.0 cell
In short: as §1

[6] = test system: MDA-MB-435 (human); test: Antitumor activity against human MDA-MB-435 cells xenografted in NCR/NU NU mouse assessed as tumor volume measured on day 7 initially dosed at 1.5 mg/kg, ip qd x 3/5 days schedule; details: route intraperitoneal
[7] = test system: MDA-MB-435 (Homo sapiens); test: Antitumor activity against human MDA-MB-435 cells xenografted in NCR/NU NU mouse assessed as tumor volume measured on day 42 initially dosed at 1.5 mg/kg, ip qd x 3/5 days schedule; details: route intraperitoneal
[8] = test system: MDA-MB-435 (Homo sapiens); test: Antitumor activity against human MDA-MB-435 cells xenografted in NCR/NU NU mouse assessed as tumor volume measured on day 28 initially dosed at 1.5 mg/kg, ip qd x 3/5 days schedule; details: route intraperitoneal
[9] = biological target: T1, DNA topoisomerase 1 (Homo sapiens) (UniProt P11387); test: Inhibition of human topoisomerase 1 mediated DNA cleavage assessed as effective drug concentration causing 10% YepG plasmid cleavage relative to camptothecin; details: in the assay text read “relative to topotecan” for “relative to camptothecin”
T1 sequence (whole entry): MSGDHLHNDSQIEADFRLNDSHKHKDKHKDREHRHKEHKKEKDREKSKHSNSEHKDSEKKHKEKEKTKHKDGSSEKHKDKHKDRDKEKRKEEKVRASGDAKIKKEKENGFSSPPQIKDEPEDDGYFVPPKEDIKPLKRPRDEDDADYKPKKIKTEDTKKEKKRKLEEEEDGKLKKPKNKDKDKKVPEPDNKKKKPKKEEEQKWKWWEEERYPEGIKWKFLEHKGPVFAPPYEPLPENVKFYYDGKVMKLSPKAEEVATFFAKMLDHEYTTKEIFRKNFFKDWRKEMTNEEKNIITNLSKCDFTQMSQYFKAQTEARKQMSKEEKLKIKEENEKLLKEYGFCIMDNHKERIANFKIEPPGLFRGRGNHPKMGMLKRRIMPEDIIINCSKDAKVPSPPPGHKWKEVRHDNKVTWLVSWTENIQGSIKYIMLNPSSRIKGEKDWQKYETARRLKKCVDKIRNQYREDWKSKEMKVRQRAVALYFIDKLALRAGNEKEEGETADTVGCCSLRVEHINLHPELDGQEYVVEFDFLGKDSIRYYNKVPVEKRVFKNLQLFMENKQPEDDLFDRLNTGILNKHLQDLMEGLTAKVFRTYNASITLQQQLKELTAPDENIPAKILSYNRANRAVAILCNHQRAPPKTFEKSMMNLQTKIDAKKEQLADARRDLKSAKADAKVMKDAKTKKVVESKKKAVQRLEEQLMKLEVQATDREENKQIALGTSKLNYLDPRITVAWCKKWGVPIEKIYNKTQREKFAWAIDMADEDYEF
In short: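 Stopped with SDS and proteinase K, 1 h at 37 °C. Alkali-denatured with NaOH/EDTA/sucrose/bromophenol blue, then run on neutral agarose gel.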

[10] = Cytotoxicity against camptothecin-resistant and TOP1 deficient mouse P388/CPT45 cells after MTT assay; format: functional, cell-based; details: P388CPT45
In short: as §2

[11] = Cytotoxicity against camptothecin-resistant human CPT-K5 cells after MTT assay; format: functional, cell-based
In short: as §2

[12] = Cytotoxicity against multidrug resistant human KBV-1 cells overexpressing MDR1 after MTT assay; format: functional, cell-based; details: KB-V1
In short: as §1

[13] = test system: MDA-MB-435 (Homo sapiens); test: Antitumor activity against human MDA-MB-435 cells xenografted in NCR/NU NU mouse assessed as tumor volume measured on day 14 initially dosed at 1.5 mg/kg, ip qd x 3/5 days schedule; details: route intraperitoneal
[14] = test system: MDA-MB-435 (Homo sapiens); test: Antitumor activity against human MDA-MB-435 cells xenografted in NCR/NU NU mouse assessed as tumor volume measured on day 21 initially dosed at 1.5 mg/kg, ip qd x 3/5 days schedule; details: route intraperitoneal
[15] = test system: MDA-MB-435 (human); test: Antitumor activity against human MDA-MB-435 cells xenografted in NCR/NU NU mouse assessed as tumor volume measured on day 7 initially dosed at 5 mg/kg, ip qd x 5/week for 1 week and was gradually increased to 7 mg/kg x 5/week schedule
[16] = test system: MDA-MB-435 (human); test: Antitumor activity against human MDA-MB-435 cells xenografted in NCR/NU NU mouse assessed as tumor volume measured on day 35 initially dosed at 5 mg/kg, ip qd x 5/week for 1 week and was gradually increased to 7 mg/kg x 5/week schedule
[17] = test system: MDA-MB-435 (human); test: Antitumor activity against human MDA-MB-435 cells xenografted in NCR/NU NU mouse assessed as tumor volume measured on day 42 initially dosed at 5 mg/kg, ip qd x 5/week for 1 week and was gradually increased to 7 mg/kg x 5/week schedule
[18] = test system: MDA-MB-435 (human); test: Antitumor activity against human MDA-MB-435 cells xenografted in NCR/NU NU mouse assessed as tumor volume measured on day 21 initially dosed at 5 mg/kg, ip qd x 5/week for 1 week and was gradually increased to 7 mg/kg x 5/week schedule
[19] = test system: MDA-MB-435 (human); test: Antitumor activity against human MDA-MB-435 cells xenografted in NCR/NU NU mouse assessed as tumor volume measured on day 14 initially dosed at 5 mg/kg, ip qd x 5/week for 1 week and was gradually increased to 7 mg/kg x 5/week schedule
[20] = test system: MDA-MB-435 (human); test: Antitumor activity against human MDA-MB-435 cells xenografted in NCR/NU NU mouse assessed as tumor volume measured on day 49 initially dosed at 5 mg/kg, ip qd x 5/week for 1 week and was gradually increased to 7 mg/kg x 5/week schedule
[21] = test system: P388; test: Cytotoxicity against mouse P388 cells after MTT assay; format: functional, cell-based
In short: as §2

[22] = test system: MDA-MB-435 (human); test: Antitumor activity against human MDA-MB-435 cells xenografted in NCR/NU NU mouse assessed as tumor volume measured on day 28 initially dosed at 5 mg/kg, ip qd x 5/week for 1 week and was gradually increased to 7 mg/kg x 5/week schedule
[23] = test system: MDA-MB-435 (human); test: Antitumor activity against human MDA-MB-435 cells xenografted in NCR/NU NU mouse assessed as tumor volume measured on day 28 initially dosed at 5 mg/kg, ip qd x 5/week for 1 week and dose schedule adjusted to achieve total dose of 301 mg/kg
[24] = test system: MDA-MB-435 (human); test: Antitumor activity against human MDA-MB-435 cells xenografted in NCR/NU NU mouse assessed as tumor volume measured on day 35 initially dosed at 5 mg/kg, ip qd x 5/week for 1 week and dose schedule adjusted to achieve total dose of 301 mg/kg
[25] = test system: MDA-MB-435 (human); test: Antitumor activity against human MDA-MB-435 cells xenografted in NCR/NU NU mouse assessed as tumor volume measured on day 42 initially dosed at 5 mg/kg, ip qd x 5/week for 1 week and dose schedule adjusted to achieve total dose of 301 mg/kg
[26] = test system: MDA-MB-435 (human); test: Antitumor activity against human MDA-MB-435 cells xenografted in NCR/NU NU mouse assessed as tumor volume measured on day 21 initially dosed at 5 mg/kg, ip qd x 5/week for 1 week and dose schedule adjusted to achieve total dose of 301 mg/kg
[27] = test system: MDA-MB-435 (human); test: Antitumor activity against human MDA-MB-435 cells xenografted in NCR/NU NU mouse assessed as tumor volume measured on day 49 initially dosed at 5 mg/kg, ip qd x 5/week for 1 week and dose schedule adjusted to achieve total dose of 301 mg/kg
[28] = test system: MDA-MB-435 (human); test: Antitumor activity against human MDA-MB-435 cells xenografted in NCR/NU NU mouse assessed as tumor volume measured on day 7 initially dosed at 5 mg/kg, ip qd x 5/week for 1 week and dose schedule adjusted to achieve total dose of 301 mg/kg
[29] = test system: MDA-MB-435 (human); test: Antitumor activity against human MDA-MB-435 cells xenografted in NCR/NU NU mouse assessed as tumor volume measured on day 14 initially dosed at 5 mg/kg, ip qd x 5/week for 1 week and dose schedule adjusted to achieve total dose of 301 mg/kg

- Activity [9]: 0.3
SMILES: COc1cc2c(=O)n(CCN(C)C)c3c4cc5c(cc4ncc3c2cc1OC)OCO5
- Activity [1]: 242 mm3
- Activity [2]: 175 mm³
- IC50 [3]: 5 nM
- IC50 [4]: 2 nM
- IC50 [5]: 6 nM
- Activity [6]: 120 mm3
- Activity [7]: 189 mm³
- Activity [8]: 158 mm³
- IC50 [10]: 230 nM
- IC50 [11]: 900 nM
- IC50 [12]: 5 nM
- Activity [13]: 123 mm³
- Activity [14]: 145 mm³

- Activity [9]: 0.1
SMILES: C#CCN(C)CCn1c(=O)c2cc(OC)c(OC)cc2c2cnc3cc4c(cc3c21)OCO4
- Activity [15]: 144 mm3
- Activity [16]: 317 mm3
- IC50 [4]: 8 nM
- IC50 [5]: 34 nM
- Activity [17]: 358 mm3
- IC50 [10]: 400 nM
- Activity [18]: 218 mm3
- Activity [19]: 167 mm3
- Activity [20]: 433 mm3
- IC50 [11]: 4500 nM
- IC50 [12]: 70 nM
- IC50 [21]: 20 nM
- Activity [22]: 284 mm3

- Activity [9]: 0.3
SMILES: COc1cc2c(=O)n(CCN(C)CC(N)=O)c3c4cc5c(cc4ncc3c2cc1OC)OCO5
- IC50 [3]: 10 nM
- Activity [23]: 319 mm3
- Activity [24]: 344 mm3
- IC50 [4]: 3 nM
- IC50 [5]: 320 nM
- Activity [25]: 434 mm3
- IC50 [10]: 390 nM
- IC50 [11]: 3500 nM
- Activity [26]: 230 mm3
- Activity [27]: 527 mm3
- Activity [28]: 147 mm3
- IC50 [21]: 9 nM
- Activity [29]: 178 mm3
